Reference: ChEMBL document CHEMBL1133510, “Synthesis and evaluation of novel steroidal oxime inhibitors of P450 17 (17 alpha-hydroxylase/C17-20-lyase) and 5 alpha-reductase types 1 and 2” (J Med Chem, 2000)

Tests used:
[1] = molecular target: T1, 3-oxo-5-alpha-steroid 4-dehydrogenase 1 (Homo sapiens, UniProt P18405); test: Evaluated for the inhibitory activity against human steroid 5-alpha-reductase type I in human DU-145 cell assay at 5 nM of androstenedione; format: cell-based
T1 sequence (P18405 whole entry): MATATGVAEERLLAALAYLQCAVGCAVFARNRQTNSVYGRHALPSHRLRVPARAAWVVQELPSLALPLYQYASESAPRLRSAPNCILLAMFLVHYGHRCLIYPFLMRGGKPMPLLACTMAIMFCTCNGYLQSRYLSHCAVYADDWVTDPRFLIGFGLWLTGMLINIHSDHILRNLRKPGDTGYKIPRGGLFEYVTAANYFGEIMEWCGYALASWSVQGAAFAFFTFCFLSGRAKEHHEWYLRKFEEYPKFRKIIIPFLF
Method in brief: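 Whole human DU-145 cells as source of type 1 enzyme, incubated with radiolabeled androstenedione at 5 nM; HPLC separation of product. IC50 = inhibitor concentration giving 50% inhibition; mean of at least two experiments.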

[2] = molecular target: T2, 3-oxo-5-alpha-steroid 4-dehydrogenase 2 (Homo sapiens, UniProt P31213); test: Inhibition of Human steroid 5-alpha-reductase type II expressed in HEK293 cells; format: cell-based
T2 sequence (P31213 whole entry): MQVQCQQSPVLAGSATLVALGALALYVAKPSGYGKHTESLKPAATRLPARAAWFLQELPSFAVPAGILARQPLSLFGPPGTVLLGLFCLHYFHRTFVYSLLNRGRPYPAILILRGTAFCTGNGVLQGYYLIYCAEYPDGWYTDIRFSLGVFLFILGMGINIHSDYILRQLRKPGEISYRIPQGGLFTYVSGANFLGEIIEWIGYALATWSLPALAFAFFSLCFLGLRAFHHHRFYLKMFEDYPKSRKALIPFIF
Method in brief: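 Stably transfected HEK293 clones expressing full-length human type 1 or type 2 cDNA; 300 000 cells per well attached overnight at 37 °C. Fresh DMEM/10% FCS with 5 nM [3H]androstenedione and inhibitor added, final DMSO 1%. Incubated 30 min (type 1) or 13 min (type 2); supernatant ether-extracted and analysed by HPLC. Mean of at least three experiments.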

[3] = molecular target: T1, 3-oxo-5-alpha-steroid 4-dehydrogenase 1; test: Inhibition of Human steroid 5-alpha-reductase type I expressed in HEK293 cells; format: cell-based
Method in brief: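 Human 5α-reductase type 1 cDNA (plasmid pRcCMV-I) stably transfected into HEK293 cells, clones chosen under G418. 300 000 cells/well attached overnight at 37 °C, then fresh DMEM/10% FCS containing 5 nM [3H]androstenedione plus inhibitor (1% DMSO) for 30 min. Supernatant extracted with ether, product measured by HPLC. IC50 taken as mean of at least three experiments.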

[4] = molecular target: T3, P450 scc (cholesterol side-chain cleavage enzyme, mitochondrial) (Bos taurus, UniProt P00189); test: Inhibition of P450 scc at 25 uM; conditions: cattle
T3 sequence (P00189 whole entry): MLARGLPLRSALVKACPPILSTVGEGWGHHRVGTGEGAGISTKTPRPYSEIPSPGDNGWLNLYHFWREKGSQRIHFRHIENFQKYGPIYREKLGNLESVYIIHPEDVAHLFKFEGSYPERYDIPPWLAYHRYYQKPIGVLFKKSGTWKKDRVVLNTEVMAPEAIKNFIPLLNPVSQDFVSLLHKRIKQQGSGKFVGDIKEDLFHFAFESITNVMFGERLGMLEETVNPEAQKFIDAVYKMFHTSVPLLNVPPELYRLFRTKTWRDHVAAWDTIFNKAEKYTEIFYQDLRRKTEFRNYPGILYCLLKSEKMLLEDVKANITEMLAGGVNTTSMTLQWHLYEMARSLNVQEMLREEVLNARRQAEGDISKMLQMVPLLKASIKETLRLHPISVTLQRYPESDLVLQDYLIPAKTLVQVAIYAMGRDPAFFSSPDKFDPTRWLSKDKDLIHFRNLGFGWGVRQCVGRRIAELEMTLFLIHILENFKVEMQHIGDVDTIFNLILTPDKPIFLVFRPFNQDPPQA
Method in brief: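 Bovine adrenal P450 scc preparation; inhibitor tested at 25 µM.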

[5] = molecular target: T4, Steroid 17-alpha-hydroxylase/17,20 lyase (Rattus norvegicus, UniProt P11715); test: Evaluated for the inhibitory activity towards Cytochrome P450 17 rat enzyme using testicular microsome at 25 uM of substrate (progesterone); parameters: species or system Testis
T4 sequence (P11715 whole entry): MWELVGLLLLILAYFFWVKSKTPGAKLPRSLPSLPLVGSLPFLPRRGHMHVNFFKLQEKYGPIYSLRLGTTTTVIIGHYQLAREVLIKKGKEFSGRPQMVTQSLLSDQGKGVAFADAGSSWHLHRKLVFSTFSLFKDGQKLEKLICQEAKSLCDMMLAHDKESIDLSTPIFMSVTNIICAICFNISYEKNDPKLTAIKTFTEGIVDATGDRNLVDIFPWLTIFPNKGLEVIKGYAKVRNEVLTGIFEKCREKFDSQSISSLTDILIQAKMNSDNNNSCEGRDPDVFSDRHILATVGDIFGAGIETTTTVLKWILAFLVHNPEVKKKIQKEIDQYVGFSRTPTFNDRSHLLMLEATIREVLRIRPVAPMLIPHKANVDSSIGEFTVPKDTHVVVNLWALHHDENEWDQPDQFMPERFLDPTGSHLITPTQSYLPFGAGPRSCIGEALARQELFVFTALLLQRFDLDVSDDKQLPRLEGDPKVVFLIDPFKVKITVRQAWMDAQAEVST
Method in brief: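 Testicular microsomes (human for human enzyme, rat for rat enzyme) incubated with progesterone substrate at 25 µM; product measured by RP-HPLC with UV detection. IC50 = concentration giving 50% inhibition, mean of at least two experiments.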

[6] = molecular target: T5, Steroid 17-alpha-hydroxylase/17,20 lyase (Homo sapiens, UniProt P05093); test: Evaluated for the inhibitory activity towards Cytochrome P450 17 human enzyme using testicular microsome at 25 uM of substrate (progesterone); parameters: species or system Testis
T5 sequence (P05093 whole entry): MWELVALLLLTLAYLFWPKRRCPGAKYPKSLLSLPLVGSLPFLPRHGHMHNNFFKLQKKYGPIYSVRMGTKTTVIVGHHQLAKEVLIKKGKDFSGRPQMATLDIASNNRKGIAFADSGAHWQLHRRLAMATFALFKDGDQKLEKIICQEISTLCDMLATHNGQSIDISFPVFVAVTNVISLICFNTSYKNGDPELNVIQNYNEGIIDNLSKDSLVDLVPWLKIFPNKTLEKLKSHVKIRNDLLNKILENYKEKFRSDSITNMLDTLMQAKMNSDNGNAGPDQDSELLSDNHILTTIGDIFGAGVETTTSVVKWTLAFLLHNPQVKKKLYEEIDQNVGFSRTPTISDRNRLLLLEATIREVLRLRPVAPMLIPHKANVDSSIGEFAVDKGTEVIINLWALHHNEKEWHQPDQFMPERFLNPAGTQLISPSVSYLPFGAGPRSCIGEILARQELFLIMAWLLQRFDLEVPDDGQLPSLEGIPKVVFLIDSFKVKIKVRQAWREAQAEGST

[7] = molecular target: T6, Thromboxane-A synthase (Homo sapiens) (UniProt P24557); conditions: 50 uM
T6 sequence (whole entry): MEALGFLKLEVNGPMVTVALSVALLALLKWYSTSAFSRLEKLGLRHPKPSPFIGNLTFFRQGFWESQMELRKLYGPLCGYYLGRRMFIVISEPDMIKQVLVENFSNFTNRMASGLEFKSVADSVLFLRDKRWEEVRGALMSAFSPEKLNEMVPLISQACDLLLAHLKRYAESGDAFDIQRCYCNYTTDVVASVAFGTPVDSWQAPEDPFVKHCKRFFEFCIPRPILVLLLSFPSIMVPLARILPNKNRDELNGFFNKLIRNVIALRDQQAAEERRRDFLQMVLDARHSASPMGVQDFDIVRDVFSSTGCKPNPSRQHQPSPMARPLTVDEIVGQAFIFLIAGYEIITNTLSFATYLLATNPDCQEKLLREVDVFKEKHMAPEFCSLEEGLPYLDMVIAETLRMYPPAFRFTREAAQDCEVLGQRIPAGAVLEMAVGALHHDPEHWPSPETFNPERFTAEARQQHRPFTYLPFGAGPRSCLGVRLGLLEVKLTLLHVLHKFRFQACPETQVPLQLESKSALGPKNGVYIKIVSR

[8] = molecular target: T2, 3-oxo-5-alpha-steroid 4-dehydrogenase 2; test: Evaluated for the inhibitory activity against human steroid 5-alpha-reductase type 2 from human BPH tissue at 210 nM of testosterone
Method in brief: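 Enzyme from prostate homogenate of BPH patients, assayed at pH 5.5 with radiolabeled testosterone at 210 nM; product separated by HPLC. IC50 taken as inhibitor concentration giving 50% inhibition; mean of at least two experiments.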

[9] = molecular target: T5, Steroid 17-alpha-hydroxylase/17,20 lyase; test: Inhibition of Human P450 17 and NADPH-P450 reductase co-expressed in Escherichia coli with 25 uM progesterone
[10] = molecular target: T4, Steroid 17-alpha-hydroxylase/17,20 lyase; test: Inhibition of Cytochrome P450 17 from rat testicular microsome at 25 uM progesterone; No inhibition
[11] = molecular target: T5, Steroid 17-alpha-hydroxylase/17,20 lyase; test: Inhibition of Cytochrome P450 17 of human testicular microsome at 25 uM progesterone; No inhibition

Compound | IC50 [5] [nM] | IC50 [6] [nM] | IC50 [8] [nM] | IC50 [1] [nM] | also measured
CC(C)(C)NC(=O)[C@H]1CC[C@H]2[C@@H]3CC[C@H]4NC(=O)C=C[C@]4(C)[C@H]3CC[C@]12C [FINASTERIDE] | – | – | – | 40 | IC50 [2]: 60 nM; IC50 [3]: 540 nM
O=C(O)c1ccc(OCCn2ccnc2)cc1 | – | – | – | – | IC50 [7]: 1100 nM
C[C@]12CC[C@H](O)C=C1CC[C@H]1C3CC/C(=C/C=N\O)[C@@]3(C)CC[C@@H]12 (some centres undefined) | 140 | 180 | 430 | – | –
C/C(=N/O)C1=CCC2[C@@H]3CC=C4C[C@@H](O)CC[C@]4(C)[C@H]3CC[C@]12C (some centres undefined) | > 125000 | 170 | – | – | IC50 [9]: 520 nM
C/C(=N/O)C1=CCC2C3CCC4=CC(=O)CCC4(C)C3CCC12C (centres undefined) | > 125000 | 100 | > 10000 | > 10000 | –
C/C(=N/O)[C@@]1(O)CCC2C3CC=C4CC(O)CCC4(C)C3CCC21C (some centres undefined) | – | – | – | – | IC50 [10]: Not Active; IC50 [11]: Not Active

Now from value to compound, other results behind:

IC50 [5] [nM] | IC50 [6] [nM] | IC50 [8] [nM] | Compound | IC50 [1] [nM] | also measured
2760 | 270 | – | CC12CCC(O)CC1=CCC1C2CCC2(C)C(C/C=N/O)CCC12 (centres undefined) | – | inhibition at 25 µM [4]: 74%
– | > 2500 | 3200 | C/C(=N/O)[C@H]1CCC2C3CC(=O)C4=CC(=O)CCC4(C)C3CCC21C (some centres undefined) | > 10000 | IC50 [10]: Not Active
3600 | > 2500 | 470 | C/C(CC1CCC2C3CCC4=CC(=O)CCC4(C)C3CCC12C)=N\O (centres undefined) | 900 | –
9800 | 1180 | – | C/C(CC1CCC2C3CC=C4CC(O)CCC4(C)C3CCC12C)=N\O (centres undefined) | – | –
